Data on 167 variants can be found in the RNAGym collection of RNA variant scans (doi:10.1126/science.aae0568).

Fewer inactive variants are shown than the library holds.

B1: tRNA (parent)
chain: GUUCCGUUGGCGUAAUGGUAACGCGUCUCCCUCCUAAGGAGAAGACUGCGGGUUCGAGUCCCGUACGGAACG

The variants in this series derive from B1. The experiment in a line: yeast fitness relative to wild type (ratio to wild type); higher = fitter; tRNA-Arg(CCU), competitive growth, 37 C, YPD. The procedure, abridged: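 Start and end populations of a pooled competition were compared by 100-nucleotide paired-end sequencing of gene amplicons. The Saccharomyces cerevisiae strains carried tRNA-Arg(CCU) gene variants at the native genomic locus, synthesised with a 3% per-site mutation rate at 69 sites, and competed in YPD at 37°C for 24 hours in six parallel replicates. Darwinian fitness relative to wild type was based on the change in genotype frequencies. Genotypes required ≥ 100 starting reads, and estimates < 0.5 were set to 0.5.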
U2C C24G C34U C49A: the yeast fitness was at most 0.5.
For U2C C4U C27U A45C G48A G56C, the yeast fitness is at most 0.5.
With U2C C4A G23A C61A, the yeast fitness is at most 0.5.
The result for U2C U7A U35A G56A reads at most 0.5.
On to U2C C34G, for which the yeast fitness is 0.62.
Regarding U2C C62U, the yeast fitness came to 0.882.
Consider U2C C62A, for which the yeast fitness worked out at 0.677.
The figure for U2C G12A G18C C33U C60A is at most 0.5; for U2C C33G C34U C49U it is at most 0.5; for U2C C5A G10C G12A G23A it is at most 0.5.
U2C C5G G9A A15U: the yeast fitness turned out to be 0.539.
Turning to U2C A40C A57C C66U, the yeast fitness was at most 0.5.
Regarding U2C C11U A37U U53A, the yeast fitness was at most 0.5.
For the variant U2C C31G G58A C61G U64G A69C, the yeast fitness is at most 0.5.
Consider U2C A40C C66U, for which the yeast fitness worked out at 0.524.
In the case of U2C G6A A20U C30U A36U C62U, the yeast fitness was at most 0.5.
As to U2C C11G A14C C61U U64A, the yeast fitness was determined as 0.623.
Regarding U2C A45U C46G G58C U59C A65G C66G, the yeast fitness came out at 0.628.
U2C U8C: the yeast fitness is 0.965.
The result for U2C G17C G23A C49G reads at most 0.5; that for U2C C29A U53C C62A G67A, at most 0.5; that for U2C C4U A42G, 0.512.
As to U2C A43U G50A U54G G68C, the yeast fitness was at most 0.5.
In the case of U2C C5A C24A U64G, the yeast fitness was at most 0.5.
The figure for U2C A45G C49G is at most 0.5; for U2C G25C A43U it is 0.624; for U2C C46G it is 0.98.
In the case of U2C C29U A37G A57G, the yeast fitness was at most 0.5.
For U2C A45C C49U, the yeast fitness came out at 0.698.
The result for U2C G25A reads 0.943; that for U2C G25C, 0.953.
The result for U2C C27G A43U A45U A69U reads at most 0.5.
The result for U2C G9C C24U U26G reads at most 0.5; that for U2C G18A C29A, at most 0.5; that for U2C C30U A37C G38C U54A, at most 0.5.
For U2C A42C U54A G67C A69U, the yeast fitness was at most 0.5.
Turning to U2C G23A C33G U35G C60U C62G, the yeast fitness was at most 0.5.
On to U2C C4U C34A A65C C66G, for which the yeast fitness stood at 0.583.
As for U2C U8A G17C G38A G56C C61A, the yeast fitness was at most 0.5.
Take U2C C11U A21C U26C C34A A45U C46A G50A U54C C55G: the yeast fitness is at most 0.5.
The figure for U2C C27A A69C is at most 0.5; for U2C U8A G17C G38A it is at most 0.5.
Take U2C C5G C46U G58A: the yeast fitness came to 0.611.
Regarding U2C A40G A43U A45C, the yeast fitness was at most 0.5.
The result for U2C G48A C60A A70G reads at most 0.5; that for U2C A40G G68C, 0.571.
As for U2C G17A A37C A65G, the yeast fitness was found to be 0.539.
Take U2C A43G C49A A57U: the yeast fitness is at most 0.5.
On to U2C G12C A14G C29U, for which the yeast fitness was at most 0.5.
For the variant U2C U8C A21U C29U G39A G51C C60U C66G, the yeast fitness was at most 0.5.
On to U2C G52A, for which the yeast fitness stood at 0.75.
As for U2C A40C, the yeast fitness was 0.851.
With U2C C11A U32C, the yeast fitness is at most 0.5.
Take U2C U7C G23A: the yeast fitness was found to be 0.592.
The result for U2C G12A A15G reads at most 0.5; that for U2C C30U C31G G50U, at most 0.5; that for U2C G67A, 0.911.
For the variant U2C A20U C34G A42G A43U A65G, the yeast fitness is at most 0.5.
Turning to U2C A45C, the yeast fitness came to 1.01.
For the variant U2C A45G, the yeast fitness amounted to 0.883.
For the variant U2C G23C, the yeast fitness was 0.651.
For U2C A20U G25A C27G G67A, the yeast fitness is at most 0.5.
On to U2C A37U, for which the yeast fitness turned out to be 0.826.
Take U2C A37C: the yeast fitness was determined as 0.81.
For U2C A37G, the yeast fitness was 0.67.
Take U2C U7G C33U C55A: the yeast fitness was at most 0.5.
On to U2C A21C C30A C62U A70U, for which the yeast fitness is at most 0.5.
With U2C G10A U54A, the yeast fitness was found to be 0.554.
On to U2C G25C C31U U32A, for which the yeast fitness is at most 0.5.
Regarding U2C G50A, the yeast fitness is 0.878.
As to U2C A43C A45C G51C, the yeast fitness is at most 0.5.
On to U2C G58A, for which the yeast fitness was determined as 0.893.
The figure for U2C A21G A65U is 0.665; for U2C U3C C34U C62G G63A it is at most 0.5; for U2C G10A C30U it is 0.629.
The result for U2C C5G C30G G44A reads at most 0.5; that for U2C G58A C62G, 0.597.
For U2C C11U C22U A57U, the yeast fitness was at most 0.5.
Take U2C C29U G38C A43U U53G G63C: the yeast fitness is at most 0.5.
Regarding U2C U3C C34U A40U C55U A65G, the yeast fitness was at most 0.5.
As to U2C C22G U53C, the yeast fitness worked out at 0.504.
On to U2C A36C, for which the yeast fitness stood at 0.543.
With U2C A36G, the yeast fitness was 0.907.
With U2C A36U, the yeast fitness is 0.682.
The figure for U2C G6A G23A C27U A45C U47C C60A is at most 0.5.
On to U2C A69C, for which the yeast fitness was determined as 0.872.
Take U2C A69U: the yeast fitness is 0.96.
U2C C22U G48A G63C: the yeast fitness was 0.701.
Turning to U2C A36U C46G A69U, the yeast fitness turned out to be 0.517.
The result for U2C C4A C60A C62U reads at most 0.5; that for U2C A21G A36G G38C, at most 0.5.
As to U2C C49G, the yeast fitness was 0.798.
With U2C C24U G44C A69U, the yeast fitness is at most 0.5.
For the variant U2C U3A U19G G44C, the yeast fitness amounted to 0.591.
Take U2C A21C A42U U54A: the yeast fitness is at most 0.5.
As for U2C G10C G41A G50C, the yeast fitness was 0.585.
For the variant U2C C24A U26A U47C, the yeast fitness was at most 0.5.
Regarding U2C G10C C11U C34A A37C, the yeast fitness turned out to be 0.609.
As to U2C G12A A36U, the yeast fitness was at most 0.5.
Take U2C G12A: the yeast fitness was 0.993.
As to U2C A57C A69U, the yeast fitness came out at 0.578.
Take U2C A36G C61G U64C: the yeast fitness was at most 0.5.
The result for U2C U3A U26C U53C reads at most 0.5; that for U2C G12C C49U A65G, at most 0.5.
The figure for U2C A37U G52A is at most 0.5.
Take U2C U3C U19A C61A: the yeast fitness is at most 0.5.
As for U2C C11U A65C, the yeast fitness is 0.583.
For the variant U2C C27A G41A C49A U53C U54C, the yeast fitness is at most 0.5.
The figure for U2C G23A C46U is 0.528; for U2C C4A C29G it is 0.704.
Take U2C C34U C46A: the yeast fitness is at most 0.5.
The result for U2C C4U C34U C55U G68C reads at most 0.5; that for U2C C11G U19G, at most 0.5; that for U2C G23C C29A C49G A57U, at most 0.5.
For the variant U2C C11U, the yeast fitness stood at 1.03.
As to U2C C4U C34U, the yeast fitness stood at 0.719.
As to U2C A21G C33G A69C, the yeast fitness turned out to be 0.57.
Consider U2C U3C C34U G68C, for which the yeast fitness is at most 0.5.
For the variant U2C G10A C34G C46U G48C U54G, the yeast fitness is at most 0.5.
Regarding U2C G38A C55A, the yeast fitness is at most 0.5.
Regarding U2C C22A C29A C55U C61A, the yeast fitness is at most 0.5.
U2C C24G U53G A57G: the yeast fitness was at most 0.5.
On to U2C C4G G9A C24U A45C, for which the yeast fitness is at most 0.5.
Take U2C G9C: the yeast fitness came out at 0.722.
As to U2C G9A C24G C30U C62U, the yeast fitness was at most 0.5.
As to U2C G6A U16A, the yeast fitness was 0.65.
Take U2C C27U G41A: the yeast fitness turned out to be 1.06.
U2C U3G G10A A69C: the yeast fitness is at most 0.5.
Consider U2C C11G C24A, for which the yeast fitness came to 0.665.
For U2C C4A U13C C29U U47A G52A C62U, the yeast fitness was at most 0.5.
The figure for U2C G9C U28C G50C A57C A69U is at most 0.5; for U2C C61G U64C it is at most 0.5.
Take U2C G18C G25C C30A G63C: the yeast fitness is at most 0.5.
For the variant U2C C49G A65G, the yeast fitness amounted to 0.594.
Consider U2C C22G C31U C60U C61U, for which the yeast fitness came out at 0.527.
Turning to U2C C27A A40G C61G, the yeast fitness was at most 0.5.
For U2C G51A A69U, the yeast fitness is at most 0.5.
U2C C31U A57U: the yeast fitness was 0.535.
As to U2C C31U, the yeast fitness is 0.892.
On to U2C C31A, for which the yeast fitness amounted to 0.879.
With U2C C31G, the yeast fitness is 1.04.
Turning to U2C C27A C62A, the yeast fitness turned out to be 0.641.
For the variant U2C G63C, the yeast fitness amounted to 0.747.
Take U2C G41A C62U: the yeast fitness was 0.528.
The result for U2C C22G A36G reads 0.651; that for U2C C29U C31G U35A, at most 0.5; that for U2C C30U C33U G63C, at most 0.5.
The result for U2C G48A C66U reads 0.681.
The figure for U2C C29A A43G is 0.603.
U2C C27G U28A A43U: the yeast fitness stood at 0.629.
As to U2C A40C G48A, the yeast fitness stood at 0.751.
The result for U2C C46U C66U reads 0.779; that for U2C U7A C31A C66G, at most 0.5; that for U2C A45G G56C, 0.575.
For the variant U2C A45C C46U G68C, the yeast fitness is at most 0.5.
The result for U2C A42G G63A reads 0.543.
With U2C A40G A43U A45C A57G A65C, the yeast fitness came to 0.52.
The figure for U2C G48A G67A is 0.633.
As for U2C C4A C27G C34G G51A, the yeast fitness worked out at 0.514.
U2C C24U C60A: the yeast fitness was at most 0.5.
U2C G10C A14U G38C: the yeast fitness was at most 0.5.
The figure for U2C A40G C61A is at most 0.5; for U2C G10C A45C it is at most 0.5; for U2C G50A G51A it is 0.511.
For U2C C11A A40C, the yeast fitness came out at 0.553.
On to U2C C11G C27U C46G, for which the yeast fitness is 0.606.
As to U2C A36C G39A A57U, the yeast fitness is 0.539.
